T cruzi growth-1: blocks T. cruzi growth in NIH3T3 culture; T. cruzi beta-gal in NIH3T3, GalScreen luminescence, 90 h; inhibition, % at 8.34 µM; 5.9% of 77,000 active;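 active = mean inhibition above about 93%, with at least 55% of replicates each passing it, limit read from the data, passing the limit was not always enough; inconclusive = only one of those two conditions holds; inactive = neither condition holds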
KDM4C inh: KDM4C (human) demethylase inhibition | Q9H3R0 | GST-KDM4C 2-372, H3K9me3 peptide, LANCE TR-FRET | inhibition, % at 12.5 µM | 0.15% of 96,000 active | AID 720574;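 active = mean replicate inhibition above about 25%, with at least 55% of replicates also reaching it, limit read from the data, passing the limit was not always enough; inconclusive = only one of those two conditions met; inactive = neither condition met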
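Material: GST-tagged GASC-1 (JMJD2C) catalytic fragment, aa 2-372. Input: enzyme final amount 10 nM. Medium: HEPES buffer, pH 7.5, plus ascorbate. Reagent: H3K9me3 peptide substrate, Fe(II), 2-oxoglutarate. Doses: single dose. Times: reaction 30 min RT, detection step 1 h RT. Measured by: LANCE TR-FRET. Evaluation: Fall in 671/618 emission ratio as inhibition.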
Pf Dd2 inh: inhibitors of Plasmodium falciparum Dd2 growth. activity change, % at 10 µM. 2.3% of 94,000 active. P. falciparum Dd2 growth, SYBR Green, 72 h; active compounds read low; in the data active = activity change below about -80%; inconclusive = no clear call, values can overlap the other calls
IDH1 R132H inh: inhibitors of human IDH1 R132H. O75874. IDH1 R132H reductase, diaphorase/resazurin fluorescence, 60 min. inhibition, % at 10 µM. 0.18% of 70,000 active; in the data active = inhibition above about 34%; inconclusive = no clear call, values can overlap the other calls; inactive = below about 11%;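 also: 0% = DMSO and 100% = no enzyme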
Target sequence (O75874 whole entry R132H): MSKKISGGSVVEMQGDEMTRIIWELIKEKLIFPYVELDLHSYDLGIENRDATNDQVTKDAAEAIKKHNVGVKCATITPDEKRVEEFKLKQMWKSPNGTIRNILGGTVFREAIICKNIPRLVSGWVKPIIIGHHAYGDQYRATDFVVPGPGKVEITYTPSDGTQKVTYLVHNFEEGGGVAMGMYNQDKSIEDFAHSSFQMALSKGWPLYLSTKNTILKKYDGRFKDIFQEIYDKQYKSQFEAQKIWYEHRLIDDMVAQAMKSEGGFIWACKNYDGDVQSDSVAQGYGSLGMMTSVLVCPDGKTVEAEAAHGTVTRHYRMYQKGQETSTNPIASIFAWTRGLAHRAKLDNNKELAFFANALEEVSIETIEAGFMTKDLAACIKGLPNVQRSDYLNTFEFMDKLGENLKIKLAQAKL
T cruzi growth-2: inhibitors of T. cruzi proliferation | AID 651739 | shares compounds with T cruzi growth-1 | T. cruzi beta-gal in NIH3T3, GalScreen luminescence, 90 h | 72% of 5,600 active | inhibition, % at 8.35 µM;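 active = mean replicate inhibition above about 95% and at least 55% of replicates individually reaching it, limit read from the data; inconclusive = only one of the two criteria is met; inactive = neither criterion is met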
T cruzi growth-3: inhibitors of T. cruzi proliferation. T. cruzi beta-gal in NIH3T3, GalScreen luminescence, 90 h. 21% of 5,600 active. AID 651740. shares compounds with T cruzi growth-1. inhibition, % at 2.09 µM;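 active = mean inhibition above about 95%, with at least 55% of replicates also reaching it, limit read from the data; inconclusive = meets just one of the two conditions; inactive = meets neither condition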;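 also: plate controls were neutral control median for no effect and positive control median for full effect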
NIH3T3 tox: cytotoxicity in mouse NIH/3T3 fibroblasts. shares compounds with T cruzi growth-1. NIH/3T3 viability, CellTiter-Glo ATP luminescence, 90 h. cytotoxicity (signal decrease), % at 8.35 µM. 14% of 5,600 active;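 active = mean signal decrease across replicates above about 35% based on untreated-well scatter, with enough replicates individually passing, limit read from the data; inconclusive = no rule stated though some were filed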;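 also: 0% = median of neutral control wells and 100% = median of positive control wells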
NIH3T3 tox 2: NIH/3T3 (mouse) viability loss. NIH/3T3 viability, CellTiter-Glo ATP luminescence, 90 h. inhibition, % at 24.9 µM. AID 651744. shares compounds with T cruzi growth-1. 56% of 5,600 active;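 active = mean loss of cell viability signal at or above a set limit, and enough replicates individually reaching it; inconclusive = meets only the mean limit or only the replicate share; inactive = meets neither condition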;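 also: 0% = median of neutral control wells and 100% = median of positive control wells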
Active calls of the source: *; ? = inconclusive; . = no result shown. A selection: hits, their analogues and other compounds. The true share with any hit is near 5.9%.

SMILES	T cruzi growth-1	KDM4C inh	Pf Dd2 inh	IDH1 R132H inh	T cruzi growth-2	T cruzi growth-3	NIH3T3 tox	NIH3T3 tox 2
CO[C@H]1CN(C)C(=O)c2cc(NC(=O)C3CCOCC3)ccc2OC[C@H](C)N(CC2CC2)C[C@H]1C	38.0	0.3	32.3	0.2	.	.	.	.
Cc1ccccc1S(=O)(=O)N1CCCCN2[C@H](CO)[C@H](c3ccc(-c4cncnc4)cc3)[C@@H]2C1	112.3*	5.1	0.2	.	101.4*	-0.9	4.6	1.9
C/C=C/c1ccc2c(c1)O[C@H](CN(C)Cc1ccc(F)cc1)[C@@H](C)CN([C@H](C)CO)S2(=O)=O	103.6*	-0.9	-58.2	0.4	?	93.0	?	106.0*
C[C@H](CO)N1C[C@H](C)[C@@H](CN(C)Cc2ccc3c(c2)OCO3)Oc2ccc(N(C)C)cc2CC1=O	132.6*	1.3	-7.0	-2.4	104.5*	90.0	25.1	31.3*
C/C=C/c1ccc([C@H]2[C@H](CO)N3CCCCN(S(=O)(=O)c4ccc(F)cc4)C[C@@H]23)cc1	111.5*	0.3	0.6	.	108.2*	56.9	22.1	101.8*
CN1C[C@@H](O)COC[C@@H]2O[C@H](CC(=O)N3CCN(c4ccccc4)CC3)CC[C@H]21	109.1*	1.1	-27.9	.	90.2	71.2	-2.6	-4.4
C[C@@H]1CN([C@@H](C)CO)S(=O)(=O)c2ccc(C#CC3CCCC3)cc2O[C@@H]1CN(C)S(C)(=O)=O	?	0.2	12.7	-0.7	83.7	47.1	9.7	66.9*
C[C@@H]1CN([C@H](C)CO)C(=O)c2cccc(NC(=O)NC3CCCCC3)c2O[C@@H]1CN(C)Cc1ccc(Oc2ccccc2)cc1	48.5	0.1	-49.3	1.1	.	.	.	.
O=C(C[C@H]1C[C@@H]2c3cc(NS(=O)(=O)c4ccc(F)cc4)ccc3O[C@@H]2[C@@H](CO)O1)NCc1ccc(Oc2ccccc2)cc1	5.2	0.3	-75.6	0.2	.	.	.	.
C[C@H](O)C#Cc1ccc([C@H]2[C@@H](CO)N3CCCCN(C(=O)Nc4ccccc4)C[C@H]23)cc1	108.7*	0.5	-20.0	.	36.6	7.1	-22.2	-4.2
Cc1ccc(OC(=O)N(C)C[C@H]2OCc3cn(nn3)CCCC(=O)N([C@@H](C)CO)C[C@H]2C)cc1	59.3	-0.1	-0.8	0.7	.	.	.	.
COc1cccc(-c2ccc3c(c2)O[C@@H](CN(C)Cc2cccnc2)[C@H](C)CN([C@@H](C)CO)S3(=O)=O)c1	112.2*	2.2	-55.8	0.2	92.1	104.2*	47.7*	88.0*
Cc1ccc(S(=O)(=O)Nc2cccc3c2O[C@@H](CN(C)Cc2ccc(C(=O)Nc4ccccc4N)cc2)[C@H](C)CN([C@@H](C)CO)C3=O)cc1	.	2.7	-72.2	.	.	.	.	.
C[C@H]1CN([C@@H](C)CO)C(=O)Cc2cc(N(C)C)ccc2O[C@@H]1CN(C)Cc1ccc(Oc2ccccc2)cc1	115.2*	0.3	-10.0	2.6	104.5*	47.7	-10.5	77.4*
COc1ccc(NC(=O)Nc2ccc3c(c2)C(=O)N([C@@H](C)CO)C[C@H](C)[C@@H](CN(C)Cc2ccc4c(c2)OCO4)OCCCC[C@H](C)O3)cc1	?	0.0	-58.3	.	102.9*	78.1	-4.7	104.8*
COc1ccccc1NC(=O)N1CCCCN2[C@H](C1)[C@@H](c1ccc(-c3cccc(C)c3)cc1)[C@@H]2CO	76.7	-1.0	-67.3	.	.	.	.	.
C/C=C/c1ccc2c(c1)O[C@@H](CN(C)Cc1ccc(F)cc1)[C@H](C)CN([C@H](C)CO)S2(=O)=O	118.7*	0.4	-51.9	0.1	97.9*	110.2*	51.6*	105.4*
C[C@H]1CCCCO[C@H](CN(C)C(=O)Cc2ccccc2)[C@@H](C)CN([C@@H](C)CO)C(=O)c2cc(NC(=O)Nc3ccccc3)ccc2O1	98.6*	-0.3	-44.6	-0.3	108.8*	51.9	27.9	7.7

Screens deposited in PubChem BioAssay by Broad Institute.
